Consider 1 compound from ChEMBL document CHEMBL1140136, “Structural modifications of N-(1,2,3,4-tetrahydronaphthalen-1-yl)-4-aryl-1-piperazinehexanamides: influence on lipophilicity and 5-HT7 receptor activity. Part III” (J Med Chem, 2008).

A short description of series [1]: Plasma concentration in CD1 albino mouse at 10 mg/kg, ip after 1 hr. In kind it is ADME, organism-based. Details: dose 10 mg/kg, route intraperitoneal. In a few lines:
(§1)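 Male CD1 mice (25-30 g) received 10 mg/kg ip, with 3 mice per time point. Heparinized trunk blood gave plasma; brain was homogenized in water (1 g/10 mL). Samples were extracted with hexane/isoamyl alcohol and assayed by RP-HPLC-UV at 230 nm with an internal standard. Quantification limits were 0.1 µg/mL plasma and 0.1 µg/g brain. Cmax and its time were read from the data.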

Series [2] can be described thus: Cmax in CD1 albino mouse brain at 10 mg/kg, ip after 30 mins. Details: dose 10 mg/kg, route intraperitoneal. In kind it is ADME, organism-based. In outline:
as §1

Series [3] can be described thus: Cmax in CD1 albino mouse plasma at 10 mg/kg, ip after 15 mins.
Series [4] is described as follows: Elimination half life in CD1 albino mouse brain at 10 mg/kg, ip. In kind it is ADME, organism-based. Details: dose 10 mg/kg, route intraperitoneal. The conditions noted are these: read-out: beta t1/2. In outline:
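Male CD1 albino mice (25-30 g), 10 mg/kg i.p., 3 mice per time point. Brains were removed, blotted, frozen, homogenized in water (1 g/10 mL) and extracted twice with hexane/isoamyl alcohol. Parent and 1-arylpiperazine metabolite were measured by RP-HPLC-UV at 230 nm. LLOQ about 0.1 µg/g; no residual-blood correction. Cmax read directly, AUC by linear trapezoidal rule, t1/2 by noncompartmental analysis.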

As usually defined, the Cmax is the highest concentration seen after dosing. Take `CSc1ccccc1N1CCN(CCCCCC(=O)NC2CCCc3ccccc32)CC1` (centres undefined): in series [1], the concentration at 1 h was below 100 ng/mL. Moreover, the highest concentration (Cmax) in series [2] is 580 ng/g; in series [3] it was 310 ng/mL. Further, the half-life in series [4] worked out at 20 min.
